B1: Osa-1-4 twister ribozyme (parent)
chain: CCGCCUAACACUGCCAAUGCCGGUCCCAAGCCCGGAUAAAAGUGGAGGGGGCGG

The variants in the data set derive from B1. The data set can be described thus: self-cleavage, relative activity (ratio to wild type); higher = more cleavage; co-transcriptional. In short, it runs like this:
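The 48 positions downstream of the cleavage site in a 54-nucleotide Oryza sativa twister ribozyme template were synthesised at 97 % wild-type base and 1 % of each other base. The template was transcribed in vitro at 37 °C for 2 h, with self-cleavage allowed during transcription. Reads with or without upstream sequence after deep sequencing marked cleavage status, and relative activity is fraction cleaved normalised to wild type.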
Consider CCGCCUAACACUGCCAGUGCCGGUCUCAAGCCCGGAUAAAAGUGGAGGGGGCGG [A17G C26U], for which the self-cleavage turned out to be 0.88.

Take CCGCCUAACACUGCCAGUGCCGGUCGCAAGCCCGGAUAAAAGUGGAGGGGGCGG [A17G C26G]: the self-cleavage is 0.12. As to CCGCCUAACACUGCCAGUGCCGGUCACAAGCCCGGAUAAAAGUGGAGGGGGCGG [A17G C26A], the self-cleavage was found to be 0.08. On to CCGCCUAACACUGCCAGUGCCGGUCCCAAGCGCGGAUAAAAGUGGAGGGGGCGG [A17G C32G], for which the self-cleavage is 0.15.

For the variant CCGCCUAACACUGCCAGUGCCGGUCCCAAGCACGGAUAAAAGUGGAGGGGGCGG [A17G C32A], the self-cleavage is 0.07. CCGCCUAACACUGCCAGUGCCGGUCCCAAGCUCGGAUAAAAGUGGAGGGGGCGG [A17G C32U]: the self-cleavage stood at 0.19. As to CCGCCUAAUACUGCCAGUGCCGGUCCCAAGCCCGGAUAAAAGUGGAGGGGGCGG [A17G C9U], the self-cleavage was found to be 0.47. Regarding CCGCCUAAAACUGCCAGUGCCGGUCCCAAGCCCGGAUAAAAGUGGAGGGGGCGG [A17G C9A], the self-cleavage was 0.33. With CCGCCUAAGACUGCCAGUGCCGGUCCCAAGCCCGGAUAAAAGUGGAGGGGGCGG [A17G C9G], the self-cleavage was found to be 0.78. With CCGCCUAACACUGCCAGUGGCGGUCCCAAGCCCGGAUAAAAGUGGAGGGGGCGG [A17G C20G], the self-cleavage was 0.19. With CCGCCUAACACUGCCAGUGACGGUCCCAAGCCCGGAUAAAAGUGGAGGGGGCGG [A17G C20A], the self-cleavage amounted to 0.89. For CCGCCUAACACUGCCAGUGUCGGUCCCAAGCCCGGAUAAAAGUGGAGGGGGCGG [A17G C20U] the value was 0.97; for CCGCCUAACACUGCCAGUGCCGGUCCCAAGUCCGGAUAAAAGUGGAGGGGGCGG [A17G C31U], 0.9; for CCGCCUAACACUGCCAGUGCCGGUCCCAAGACCGGAUAAAAGUGGAGGGGGCGG [A17G C31A], 0.05. CCGCCUAACACUGCCAGUGCCGGUCCCAAGGCCGGAUAAAAGUGGAGGGGGCGG [A17G C31G]: the self-cleavage worked out at 0.22. For CCGCCUAACAUUGCCAGUGCCGGUCCCAAGCCCGGAUAAAAGUGGAGGGGGCGG [A17G C11U] the value was 0.68; for CCGCCUAACAAUGCCAGUGCCGGUCCCAAGCCCGGAUAAAAGUGGAGGGGGCGG [A17G C11A], 0.5. In the case of CCGCCUAACAGUGCCAGUGCCGGUCCCAAGCCCGGAUAAAAGUGGAGGGGGCGG [A17G C11G], the self-cleavage stood at 0.3. On to CCGCCUAACACUACCAGUGCCGGUCCCAAGCCCGGAUAAAAGUGGAGGGGGCGG [A17G G13A], for which the self-cleavage amounted to 0.23. As for CCGCCUAACACUCCCAGUGCCGGUCCCAAGCCCGGAUAAAAGUGGAGGGGGCGG [A17G G13C], the figure is 0.03; as for CCGCCUAACACUUCCAGUGCCGGUCCCAAGCCCGGAUAAAAGUGGAGGGGGCGG [A17G G13U], 0.04. Regarding CCGCCUAACACUGACAGUGCCGGUCCCAAGCCCGGAUAAAAGUGGAGGGGGCGG [A17G C14A], the self-cleavage stood at 0.19. Take CCGCCUAACACUGGCAGUGCCGGUCCCAAGCCCGGAUAAAAGUGGAGGGGGCGG [A17G C14G]: the self-cleavage is 0.29. Regarding CCGCCUAACACUGUCAGUGCCGGUCCCAAGCCCGGAUAAAAGUGGAGGGGGCGG [A17G C14U], the self-cleavage was 0.69. Turning to CCGCCUAACACUGCCAGUGCCGGUCCCAAGCCCGGAUAAAAGUGGAGGGGGGGG [A17G C52G], the self-cleavage was 0.9. Turning to CCGCCUAACACUGCCAGUGCCGGUCCCAAGCCCGGAUAAAAGUGGAGGGGGUGG [A17G C52U], the self-cleavage worked out at 1.01. Regarding CCGCCUAACACUGCCAGUGCCGGUCCCAAGCCCGGAUAAAAGUGGAGGGGGAGG [A17G C52A], the self-cleavage stood at 0.95. In the case of CCGCCUAACACUGCGAGUGCCGGUCCCAAGCCCGGAUAAAAGUGGAGGGGGCGG [A17G C15G], the self-cleavage came out at 0.71.

Regarding CCGCCUAACACUGCUAGUGCCGGUCCCAAGCCCGGAUAAAAGUGGAGGGGGCGG [A17G C15U], the self-cleavage turned out to be 0.71. As for CCGCCUAACACUGCAAGUGCCGGUCCCAAGCCCGGAUAAAAGUGGAGGGGGCGG [A17G C15A], the figure is 0.78. CCGCCUAACACUGCCAGUGCCGGUCCGAAGCCCGGAUAAAAGUGGAGGGGGCGG [A17G C27G]: the self-cleavage was 0.13. On to CCGCCUAACACUGCCAGUGCCGGUCCAAAGCCCGGAUAAAAGUGGAGGGGGCGG [A17G C27A], for which the self-cleavage came to 0.35. Take CCGCCUAACACUGCCAGUGCCGGUCCUAAGCCCGGAUAAAAGUGGAGGGGGCGG [A17G C27U]: the self-cleavage was found to be 0.29. On to CCGCCUAACACUGCCAGUGCCGGUCCCAAGCCGGGAUAAAAGUGGAGGGGGCGG [A17G C33G], for which the self-cleavage is 0.07. As to CCGCCUAACACUGCCAGUGCCGGUCCCAAGCCUGGAUAAAAGUGGAGGGGGCGG [A17G C33U], the self-cleavage was 0.19. Consider CCGCCUAACACUGCCAGUGCCGGUCCCAAGCCAGGAUAAAAGUGGAGGGGGCGG [A17G C33A], for which the self-cleavage turned out to be 0.18. On to CCGCCUAACACUGCCAGUGCCGGUCCCAAGCCCGGAUAAAAGUGGUGGGGGCGG [A17G A46U], for which the self-cleavage was found to be 0.09. Turning to CCGCCUAACACUGCCAGUGCCGGUCCCAAGCCCGGAUAAAAGUGGGGGGGGCGG [A17G A46G], the self-cleavage is 0.07. For CCGCCUAACACUGCCAGUCCCGGUCCCAAGCCCGGAUAAAAGUGGAGGGGGCGG [A17G G19C], the self-cleavage is 0.29. In the case of CCGCCUAACACUGCCAGUUCCGGUCCCAAGCCCGGAUAAAAGUGGAGGGGGCGG [A17G G19U], the self-cleavage worked out at 0.52. As for CCGCCUAACACUGCCAGUACCGGUCCCAAGCCCGGAUAAAAGUGGAGGGGGCGG [A17G G19A], the self-cleavage stood at 0.95. As for CCGCCUAACACUGCCAGUGCUGGUCCCAAGCCCGGAUAAAAGUGGAGGGGGCGG [A17G C21U], the self-cleavage came out at 0.98. As for CCGCCUAACACUGCCAGUGCGGGUCCCAAGCCCGGAUAAAAGUGGAGGGGGCGG [A17G C21G], the figure is 0.09; as for CCGCCUAACACUGCCAGUGCAGGUCCCAAGCCCGGAUAAAAGUGGAGGGGGCGG [A17G C21A], 0.8; as for CCGCCUAACACUGCCAGUGCCAGUCCCAAGCCCGGAUAAAAGUGGAGGGGGCGG [A17G G22A], 0.97. CCGCCUAACACUGCCAGUGCCCGUCCCAAGCCCGGAUAAAAGUGGAGGGGGCGG [A17G G22C]: the self-cleavage amounted to 0.15. Regarding CCGCCUAACACUGCCAGUGCCGGUUCCAAGCCCGGAUAAAAGUGGAGGGGGCGG [A17G C25U], the self-cleavage stood at 0.87. For CCGCCUAACACUGCCAGUGCCGGUGCCAAGCCCGGAUAAAAGUGGAGGGGGCGG [A17G C25G] the value was 0.13; for CCGCCUAACACUGCCAGUGCCGGUACCAAGCCCGGAUAAAAGUGGAGGGGGCGG [A17G C25A], 0.21.
